We go through 11 molecules from ChEMBL document CHEMBL3867488 (ACS Med Chem Lett, 2016).

The target of data set [1] is T1, Oxysterols receptor LXR-alpha (Homo sapiens, UniProt Q13133).
T1 sequence (Q13133 whole entry): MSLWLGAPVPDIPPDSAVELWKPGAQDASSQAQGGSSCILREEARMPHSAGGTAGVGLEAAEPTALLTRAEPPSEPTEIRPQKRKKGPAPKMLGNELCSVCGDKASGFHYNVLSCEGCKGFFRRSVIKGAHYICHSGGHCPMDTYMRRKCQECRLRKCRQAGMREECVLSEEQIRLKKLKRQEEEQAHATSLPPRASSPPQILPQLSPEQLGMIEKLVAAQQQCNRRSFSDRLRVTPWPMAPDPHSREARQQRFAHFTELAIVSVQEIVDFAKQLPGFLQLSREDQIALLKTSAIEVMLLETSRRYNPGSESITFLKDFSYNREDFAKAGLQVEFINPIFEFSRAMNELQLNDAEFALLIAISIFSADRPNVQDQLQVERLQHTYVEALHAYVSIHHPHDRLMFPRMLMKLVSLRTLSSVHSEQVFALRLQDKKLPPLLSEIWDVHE
Description: Agonist activity at human LXR-alpha expressed in African green monkey CV1 cells measured after 18 to 20 hrs by luciferase reporter gene assay relative to pan agonist 1-(2,4-difluorobenzyl)-2-oxo-6-(4-phenoxyphenyl)-4-(trifluoromethyl)-1,2-dihydropyridine-3-carbonitrile. In kind it is cell-based. The settings on record: CV-1, human; read-out: Efficacy. For orientation: A reporter such as luciferase makes a cellular process visible.

For data set [2], the target named is Retinoic acid receptor RXR-alpha/oxysterols receptor LXR-beta (Homo sapiens, UniProt P55055). As to the kind of experiment: Displacement of [3H]-24,25-epoxycholesterol from human LXRbeta/RXRalpha expressed in baculovirus infected Sf9 cells by scintillation proximity analysis. In a few lines: (§1)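 Binding affinity measured using full-length LXRα–RXRα and LXRβ–RXRα heterodimers.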
Retinoic acid receptor RXR-alpha/oxysterols receptor LXR-beta, sequence (P19793 whole entry, one chain of several): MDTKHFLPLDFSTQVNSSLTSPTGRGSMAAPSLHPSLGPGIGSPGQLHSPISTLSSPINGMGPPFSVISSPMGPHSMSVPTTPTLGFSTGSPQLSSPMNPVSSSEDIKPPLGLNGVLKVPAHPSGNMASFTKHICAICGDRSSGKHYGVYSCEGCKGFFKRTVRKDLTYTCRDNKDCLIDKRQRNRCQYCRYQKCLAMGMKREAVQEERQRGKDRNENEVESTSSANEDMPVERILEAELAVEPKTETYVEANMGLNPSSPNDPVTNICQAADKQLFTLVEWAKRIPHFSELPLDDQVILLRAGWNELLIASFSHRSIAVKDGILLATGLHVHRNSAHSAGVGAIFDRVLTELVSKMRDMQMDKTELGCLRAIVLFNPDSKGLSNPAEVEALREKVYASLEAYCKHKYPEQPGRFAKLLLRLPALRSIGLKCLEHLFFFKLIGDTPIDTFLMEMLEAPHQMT
In general terms: In a radioligand displacement assay an active substance lowers the binding of a labelled ligand.

Data set [3] deals with T1, Oxysterols receptor LXR-alpha. Description: Agonist activity at human LXR-alpha expressed in African green monkey CV1 cells measured after 18 to 20 hrs by luciferase reporter gene assay. In kind it is cell-based, CV-1.
Data set [4] deals with T2, Oxysterols receptor LXR-beta (Homo sapiens) (UniProt P55055).
T2 sequence (whole entry): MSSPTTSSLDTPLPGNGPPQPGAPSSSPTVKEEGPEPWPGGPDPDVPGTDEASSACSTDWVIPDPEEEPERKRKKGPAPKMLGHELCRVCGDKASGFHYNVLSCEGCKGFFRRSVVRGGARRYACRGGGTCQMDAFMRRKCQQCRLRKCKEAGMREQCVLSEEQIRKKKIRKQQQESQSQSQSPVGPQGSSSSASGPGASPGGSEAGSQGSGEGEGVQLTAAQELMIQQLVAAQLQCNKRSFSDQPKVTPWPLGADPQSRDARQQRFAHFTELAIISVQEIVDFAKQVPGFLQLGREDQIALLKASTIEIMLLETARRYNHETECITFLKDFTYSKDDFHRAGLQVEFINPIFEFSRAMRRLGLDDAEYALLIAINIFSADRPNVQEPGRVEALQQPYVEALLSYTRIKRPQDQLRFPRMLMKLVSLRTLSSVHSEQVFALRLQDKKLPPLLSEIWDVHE
As to the kind of experiment: Agonist activity at human LXR-beta expressed in African green monkey CV1 cells measured after 18 to 20 hrs by luciferase reporter gene assay relative to pan agonist 1-(2,4-difluorobenzyl)-2-oxo-6-(4-phenoxyphenyl)-4-(trifluoromethyl)-1,2-dihydropyridine-3-carbonitrile. In kind it is cell-based. The settings on record: CV-1.

For data set [5], the target named is Retinoic acid receptor RXR-alpha/oxysterols receptor LXR-alpha (Homo sapiens, UniProt Q13133). Description: Displacement of [3H]-24,25-epoxycholesterol from human LXRalpha/RXRalpha expressed in baculovirus infected Sf9 cells by scintillation proximity analysis. The method, boiled down:
as §1

Data set [6] has as its target T3, Oxysterols receptor LXR-beta (Homo sapiens, UniProt P55055).
T3 sequence (P55055 whole entry): T2 sequence (whole entry)
Description: Agonist activity at LXR-beta in human whole blood assessed as ABCA1 gene induction by measuring ABCA1 mRNA level after 4 hrs by SYBR-Green dye-based Q-PCR analysis. In kind it is tissue-based.

Data set [7] has as its target T2, Oxysterols receptor LXR-beta (Homo sapiens). Description: Agonist activity at LXR-beta in human whole blood assessed as ABCA1 gene induction by measuring ABCA1 mRNA level after 4 hrs by SYBR-Green dye-based Q-PCR analysis relative to pan agonist 2-(4-(5-(5-cyano-1-(2,4-difluorobenzyl)-6-oxo-4-(trifluoromethyl)-1,6-dihydropyridin-2-yl)thiophen-2-yl)-3-methylphenyl)acetic acid. In kind it is tissue-based.

Data set [8] addresses T3, Oxysterols receptor LXR-beta. Description: Agonist activity at LXR-beta in human HeLa cells assessed as induction of ABCA1 by beta-galactosidase/luciferase reporter gene assay. In kind it is cell-based. In a few lines: (§2)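 HeLa cells carrying endogenous LXRα and LXRβ receptors, transfected with an ABCA1 LXREx3 reporter construct; agonist-driven reporter induction measured.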

The target is the same in data set [9]. Description: Agonist activity at human LXR-beta expressed in African green monkey CV1 cells measured after 18 to 20 hrs by luciferase reporter gene assay. In kind it is cell-based, CV-1.
Data set [10] concerns the target T2, Oxysterols receptor LXR-beta (Homo sapiens). Description: Agonist activity at LXR-beta in human HeLa cells assessed as induction of ABCA1 by beta-galactosidase/luciferase reporter gene assay relative to control. In kind it is cell-based. The method, boiled down:
as §2

In data set [11] the target is Alpha-1-acid glycoprotein 1 (Homo sapiens, UniProt P02763). Description: Binding affinity to human alpha-1-AGP at 1 uM measured after 4 hrs by equilibrium dialysis method relative to control. In kind it is ADME. The settings on record: for PB: isolated protein, 4 h, 1 µM. In general terms: In equilibrium dialysis free small molecules cross a membrane that holds back macromolecules.
Alpha-1-acid glycoprotein 1, sequence (P02763 whole entry): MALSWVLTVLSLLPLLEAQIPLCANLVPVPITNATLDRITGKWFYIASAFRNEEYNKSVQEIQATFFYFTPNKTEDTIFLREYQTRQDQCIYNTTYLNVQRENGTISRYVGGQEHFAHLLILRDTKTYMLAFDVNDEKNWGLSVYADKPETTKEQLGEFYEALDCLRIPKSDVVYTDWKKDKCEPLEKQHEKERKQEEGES

The target in another data set is Albumin (Homo sapiens, UniProt P02768). Description: Binding affinity to human serum albumin at 1 uM measured after 4 hrs by equilibrium dialysis method relative to control. As to conditions: isolated protein, 4 h, 1 µM. In kind it is ADME.
Albumin, sequence (P02768 whole entry): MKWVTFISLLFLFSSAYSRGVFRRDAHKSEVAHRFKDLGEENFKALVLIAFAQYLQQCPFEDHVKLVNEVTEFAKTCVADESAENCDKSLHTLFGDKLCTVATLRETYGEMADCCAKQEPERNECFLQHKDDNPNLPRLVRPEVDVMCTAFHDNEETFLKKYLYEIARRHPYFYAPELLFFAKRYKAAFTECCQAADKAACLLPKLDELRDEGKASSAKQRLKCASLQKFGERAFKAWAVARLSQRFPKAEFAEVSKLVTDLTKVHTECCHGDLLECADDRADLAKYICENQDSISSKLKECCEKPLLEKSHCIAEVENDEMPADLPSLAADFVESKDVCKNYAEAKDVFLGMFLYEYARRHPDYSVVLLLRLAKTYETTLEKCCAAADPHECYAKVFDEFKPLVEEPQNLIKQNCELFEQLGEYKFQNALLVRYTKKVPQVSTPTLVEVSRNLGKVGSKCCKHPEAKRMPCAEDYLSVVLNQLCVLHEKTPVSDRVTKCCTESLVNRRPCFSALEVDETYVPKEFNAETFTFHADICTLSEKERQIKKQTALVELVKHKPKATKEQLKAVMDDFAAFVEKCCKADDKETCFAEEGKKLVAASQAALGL
The nature of data set [12]: Half life in cynomolgus monkey at 0.2 mg/kg, iv administered as cassette dose by LC/MS/MS analysis. In kind it is ADME, organism-based, Macaca fascicularis. As to conditions: in vivo.
The nature of data set [13]: Clearance in cynomolgus monkey at 0.2 mg/kg, iv administered as cassette dose by LC/MS/MS analysis. The settings on record: in vivo. In kind it is ADME, organism-based, Macaca fascicularis.

Retinoic acid receptor RXR-alpha/oxysterols receptor LXR-alpha, sequence (P19793 whole entry, one chain of several): as the sequence (P19793 whole entry, one chain of several) above

Take `CC(C)(O)c1cn(-c2ccc(-c3cc(F)c(CO)c(S(C)(=O)=O)c3)cc2)c(C(C)(C)c2c(Cl)cccc2Cl)n1`: in [1], the Emax was 25%. Besides, the Ki (commonly a dissociation constant, usually derived from enzyme kinetics or from competition with a known ligand) turned out to be 6 nM in data set [2] and 38 nM in data set [5]. Moreover, the EC50 – broadly, the concentration at which the effect is half-maximal – in data set [3] worked out at 30 nM; in [6] it was 15 nM; in [8], 3 nM; in [9], 42 nM. Further, the values for the Efficacy in data set [4], in data set [7] and in [10] were 72%, 43% and 23%, respectively.
Regarding `CC(C)(O)c1cn(-c2ccc(-c3cc(F)c(CO)c(S(C)(=O)=O)c3)cc2)c(C(C)(C)c2ccccc2F)n1`, in data set [1], the Emax amounted to 13%. Further, the values for the Ki in data set [2] and in data set [5] were 14 nM and 81 nM, respectively. Moreover, the EC50 in data set [3] stood at 130 nM; in [6] it was 43 nM; in [8], 12 nM; in data set [9] it was 160 nM. In addition, the Efficacy in data set [4] worked out at 68%; in data set [7], 28%; in data set [10] it was 15%.
Regarding `CC(C)(O)c1cn(-c2ccc(-c3cc(F)c(CO)c(S(C)(=O)=O)c3)cc2F)c(C(C)(C)c2c(F)cccc2Cl)n1`, the Emax in [1] was 15%. For the same molecule, the figures for the Ki in data set [2] and in data set [5] were 14 nM and 70 nM, respectively. For the same molecule, the EC50 in data set [3] turned out to be 11 nM; in data set [6], 41 nM; in data set [8], 1 nM; in [9], 20 nM. Besides, the Efficacy in data set [4] was 86%; in [7], 33%; in data set [10], 30%.
For `CC(C)(O)c1cn(-c2ccc(-c3cc(F)c(CO)c(S(C)(=O)=O)c3)cc2)c(Cc2c(Cl)cccc2Cl)n1`, the Emax in data set [1] amounted to 17%. In addition, the Ki in data set [2] is 11 nM; in [5] it was 75 nM. The EC50 was 69 nM in data set [3], 42 nM in data set [6], 5 nM in [8] and 140 nM in data set [9]. Besides, the results for the Efficacy in data set [4], in data set [7] and in data set [10] were 54%, 51% and 43%, respectively.
Regarding `CC(C)(O)c1cn(-c2ccc(-c3cc(F)c(CO)c(S(C)(=O)=O)c3)cc2Cl)c(C(C)(C)c2c(Cl)cccc2Cl)n1`, the Emax in [1] is 6%. Moreover, the Ki in [2] turned out to be 48 nM; in data set [5] it was 50 nM. Further, the EC50 in [3] came out at 8 nM; in [6], 5 nM; in data set [8] it was 2 nM; in data set [9], 27 nM. Moreover, the values for the Efficacy in data set [4], in data set [7] and in [10] were 51%, 16% and 12%, respectively.
Turning to `CC(C)(O)c1cn(-c2ccc(-c3cccc(S(C)(=O)=O)c3)cc2)c(C(C)(C)c2c(Cl)cccc2Cl)n1`, the Emax in [1] came to 20%. Besides, the Ki in data set [2] was 11 nM; in [5] it was 16 nM. The EC50 in [3] came to 99 nM; in data set [6], 380 nM; in data set [8], 18 nM; in data set [9] it was 170 nM. In addition, the Efficacy in [4] came to 41%; in data set [7], 32%; in data set [10] it was 42%. In addition, in [11] (human alpha-1-acid glycoprotein, read-out: PB), the fraction unbound at 4 h, 1 µM fell in the range of 0.004 to 0.01. Moreover, the PB at Albumin was 97.9%.
For `CC(c1c(Cl)cccc1Cl)c1nc(C(C)(C)O)cn1-c1ccc(-c2cc(F)c(CO)c(S(C)(=O)=O)c2)cc1F` (stereo not given), the Emax in data set [1] was 18%. Besides, the Ki in data set [2] was determined as 13 nM; in data set [5] it was 17 nM. The EC50 in [3] stood at 12 nM; in data set [6], 23 nM; in [8], 2 nM; in data set [9], 25 nM. In addition, the values for the Efficacy in [4], in data set [7] and in [10] were 67%, 17% and 9%, respectively.
Turning to `CC(C)(O)c1cn(-c2ccc(-c3cc(F)c(CO)c(S(C)(=O)=O)c3)cc2)c(C(C)(C)c2ccccc2Cl)n1`, the Emax in [1] came to 29%. Further, the figures for the Ki in [2] and in data set [5] were 10 nM and 53 nM, respectively. Also, the EC50 turned out to be 76 nM in [3], 57 nM in data set [6], 8 nM in data set [8] and 72 nM in data set [9]. Also, the Efficacy in data set [4] is 83%; in [7], 47%; in data set [10], 43%. Besides, the PB in data set [11] is 86.6%; at Albumin it was 95.5%. Moreover, the half-life (as a rule, the time needed for the level to fall by half in the phase considered) in data set [12] was 5.6 h. The clearance (commonly the volume of plasma or blood freed of the substance per unit of time) in data set [13] was determined as 8.4 mL/min/kg.
`CC(O)c1ccc(-c2ccc(-n3cc(C(C)(C)O)nc3C(C)(C)c3ccccc3Cl)cc2)cc1S(C)(=O)=O` (stereo not given): the Emax in data set [1] was determined as 47%. Also, the values for the Ki in data set [2] and in [5] were 40 nM and 180 nM, respectively. Moreover, the concentration giving a half-maximal response (EC50) was 120 nM in [3], 870 nM in data set [6], 21 nM in data set [8] and 220 nM in data set [9]. For the same molecule, the values for the Efficacy in [4], in data set [7] and in data set [10] were 93%, 47% and 68%, respectively. Further, the half-life in data set [12] is 5.5 h. Moreover, in [13], the clearance is 5.6 mL/min/kg.
Consider `CC(C)(O)c1cn(-c2ccc(-c3ccc(CO)c(S(C)(=O)=O)c3)cc2)c(C(C)(C)c2ccccc2Cl)n1`, for which, in [1], the Emax is 46%. Moreover, the Ki in data set [2] was determined as 13 nM; in data set [5] it was 74 nM. Also, the EC50 stood at 110 nM in data set [3], 300 nM in [6], 12 nM in data set [8] and 170 nM in [9]. Also, the Efficacy was determined as 74% in data set [4], 46% in data set [7] and 56% in data set [10]. Besides, the PB in data set [11] turned out to be 90.2%; on Albumin, 96.1%.
As to `CC(C)(O)c1cn(-c2ccc(-c3cc(F)c(CO)c(S(C)(=O)=O)c3)cc2F)c(C(C)(C)c2ccccc2Cl)n1`, the Emax in data set [1] is 25%. Also, the results for the Ki in data set [2] and in [5] were 18 nM and 9 nM, respectively. Further, the EC50 in data set [3] was determined as 57 nM; in data set [6], 46 nM; in data set [8], 2 nM; in data set [9], 50 nM. Further, the Efficacy came to 79% in data set [4], 35% in [7] and 29% in data set [10].
